# Fibroblast inh = blocks proliferation of human lung fibroblasts; LL 47 human lung fibroblast viability, ATP luminescence; hits give low values; viability, % at 10 µM; 85,000 compounds, 1.1% hits;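 active = viability at or below 50% in the single dose screen; inactive = viability above 50%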;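 note: compound exposure lasted 72 h before the ATP readout; 100% = median luminescence of untreated cell-only wells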
#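 Test system: LL 47 human lung fibroblasts / Incubation: 72 h compound exposure at 37 °C after overnight plating / Technique: luminescent ATP detection, CellTiter-Glo / Compound dosing: 0.1% DMSO in all compound wells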
# Jurkat tox 60K = cytotoxicity toward Jurkat cells | Jurkat E6.1 viability, ATP luminescence, 48 h | 56,000 compounds, 1.2% hits | AID 463 | inhibition, % at 4 µM;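 active = inhibition above the mean inhibition of all tested compounds plus 3 SD, cut at about 28% in these data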
# Ecoli WT expand = blocks growth of wild type E. coli BW25113 | OD600 absorbance | growth inhibition, % at 100 µM | 98,000 compounds, 0.15% hits | AID 710;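 active = growth inhibition above about 50% at one test dose, limit read from the data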;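 note: growth measured after 20 h incubation at 37 °C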
# HUVEC prolif 384 = human endothelial cell proliferation inhibition. HUVEC proliferation, CellTiter-Glo luminescence, 72 h; hits give low values. viability, % at 10 µM (by protocol). 86,000 compounds, 1.1% hits;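 active = viability at or below 30%; inactive = viability above 30%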;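 note: 100% = median luminescence of DMSO-only cell control wells on each plate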
# H69AR growth 86K = growth inhibitors of human H69AR lung tumor cells. H69AR lung tumor viability, ATP luminescence, 72 h; hits give low values. AID 598. viability, % at 10 µM. 85,000 compounds, 6% hits;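 active = viability at or below 40%; inactive = viability above 40%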;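 note: multidrug resistant small cell line overexpressing MRP-1 efflux transporter; 100% = mean luminescence of untreated control wells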
# tolC growth inh = growth inhibitors of E. coli BW25113 tolC mutant. OD615. growth inhibition, % at 10 µM (by protocol). 65,000 compounds, 2.2% hits;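 active = growth inhibition at or above a cutoff equal to the mean over every tested compound plus 3 SD, cut at about 60% in these data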;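 note: growth measured after 20 h incubation at 37 °C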
#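 test system = E. coli BW25113 ΔtolC::kan bacteria | medium = LB with kanamycin 50 µg/mL | signal = OD at 615 nm | schedule = 37 °C, 20 h exposure | evaluation = % inhibition of E. coli growth | compound dosing = one dose of 10 µM final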
# * hit, by the source's call; . = no result given. This is a sample that favours compounds with a hit; in the whole collection about 6.4% have one here.
SMILES,Fibroblast inh,Jurkat tox 60K,Ecoli WT expand,HUVEC prolif 384,H69AR growth 86K,tolC growth inh
CC1CCc2nc(NC(=O)CN3CCN(c4ccc(F)cc4)CC3)sc2C1 (stereo not drawn),99,.,-3,102,88,.
Cc1ccc(S(=O)(=O)NC(=O)c2cccn2C)cc1,105,.,-5,113,103,.
CCOC(=O)c1c(C)[nH]c(C)c1C(=O)CSc1nnc(-c2ccc(OC(F)F)cc2)o1,100,.,-3,58,96,.
COc1ccc(/C=N\NC(=O)COc2ccc(C(C)(C)C)cc2)cc1Cn1nc(C)cc1C,.,.,0,.,.,.
COc1ccc2cc(CN(CC3COCCO3)S(=O)(=O)c3ccc(Cl)cc3)c(=O)[nH]c2c1 (stereo not drawn),108,0,-3,102,13*,6
Cc1ccc2c3c1C1(C(=O)N3C(C)(C)CC2C)C(C#N)=C(N)Oc2cc(O)ccc21 (stereo not drawn),88,-6,-3,32,85,97*
Cc1cc(C)cc(OCc2nc3ncc(Br)cc3[nH]2)c1,14*,.,.,38,11*,.
COc1ccc(-c2onc(C)c2-c2ccc(C(=O)OC(C)C)o2)c(O)c1,110,-3,-3,83,90,100*
C=CCNc1nc2c(c(=O)n(C)c(=O)n2C)n1CC,100,4,-2,99,97,-4
COC(=O)c1[nH]c2ccc(Br)cc2c1NC(=O)C(C)N1CCN(C2CCCCC2)CC1 (stereo not drawn),25*,12,12,29*,15*,36
CC(=O)CCS(=O)(=O)c1ccc(Oc2ccc(S(=O)(=O)CCC(C)=O)cc2)cc1,11*,.,.,94,1.3*,.
CCN(CC)C(=O)Cn1nc(-c2ccccc2O)nc1SCC(=O)Nc1ccc(OC)cc1,93,-2,-10,78,35*,2
COc1cccc(NC(=O)N2CCN(c3cccc(C)c3C)CC2)c1,.,1,-6,.,.,72*
CCOC(=O)c1c(Nc2nc(C)c(C(=O)NC)s2)sc(C)c1C,77,-4,3,69,79,-2
Cc1cc2nc(NC3=NCN(CCCN4CCOCC4)CN3)nc(C)c2cc1C,.,12,.,78,84,2
CN(C)C(CNC(=O)c1cccnc1Sc1ccccc1)c1ccco1 (stereo not drawn),85,6,1,103,93,-30
CCOC(=O)c1c(NC(C)=O)sc2c1CCC(C=O)=C2Sc1ccccc1,18*,.,5,32,4.6*,.
CCOC(=O)/C=c1\s/c(=C\c2c(OCC)ccc3ccccc23)c(=O)n1CC(=O)NCC1CCCO1 (stereo not drawn),89,.,-10,78,30*,.
O=C(CN1CCOCC1)Nc1ccc(Oc2ccc(NC(=O)CN3CCOCC3)cc2)cc1,109,-5,6,104,101,-8
O=S(=O)(c1ccc(N2CCCC2c2nc3ccccc3s2)nc1)N1CCOCC1 (stereo not drawn),88,1,-6,97,23*,-3
CC1C(=O)CC(c2ccco2)NC1c1ccco1 (stereo not drawn),.,.,4,.,.,.
Cc1cccc(C)c1N(CC(O)Cn1c2ccccc2c2ccccc21)S(C)(=O)=O (stereo not drawn),86,.,-18,66,21*,.
COc1ccc(S(=O)(=O)Cc2ccc(C(=O)N3CCN(c4cccc(C)c4)C(C)C3)o2)cc1 (stereo not drawn),56,90*,3,50,25*,13
CC1Cc2ccccc2N1C(=O)CSc1nnc2n1C(C)(C)Cc1ccccc1-2 (stereo not drawn),107,0,-3,91,80,23
COc1ccc2c(c1OC)C(=O)OC2Nn1cncn1 (stereo not drawn),107,-5,1,102,100,-12
SMILES,Fibroblast inh,Jurkat tox 60K,Ecoli WT expand,HUVEC prolif 384,H69AR growth 86K,tolC growth inh
CCCOc1nc2c(c(=O)n(C)c(=O)n2C)n1Cc1cccc2ccccc12,95,.,-6,83,97,65*
COc1ccc2nc(NC(=O)c3ccoc3C)sc2c1,53,20,-11,46,23*,-13
CCCCOn1c(C)c(C(=O)OCC)c2c3no[n+]([O-])c3ccc21,97,-5,-8,95,66,26
COc1ccc(-c2nnn(CC(=O)NCCc3c[nH]c4ccccc34)n2)cc1OC,.,.,-12,.,.,.
O=C1[C@H]2[C@@H](C(=O)N1c1cc(Cl)cc(Cl)c1)[C@]1(C(=O)Nc3ccccc31)N1CCC[C@@H]21,108,6,11,103,92,80*
Cc1nc2nc(C)c(CCC(=O)NCc3ccc4c(c3)OCO4)c(C)n2n1,99,-4,2,96,26*,-9
Cc1[nH]c2ccccc2c1C(O)CN1CCN(c2cccc(C(F)(F)F)c2)CC1 (stereo not drawn),43*,13,7,2.4*,1.3*,15
Cc1ccc(NC(=O)Cn2c(=O)oc3cc(S(=O)(=O)N4CCC(C)CC4)ccc32)cc1C,89,.,-4,77,17*,.
CN1CCN(C(=O)c2cc(-c3cccc(Cl)c3)on2)CC1,103,-5,-8,86,107,-22
COc1ccc(-c2nc(C#N)c(NCc3ccccc3Cl)o2)cc1,74,6,-14,69,60,-14
CCOC(=O)Cc1cc(=O)n2[nH]c(C)c(-c3ccc(OC)cc3)c2n1,100,0,-1,89,76,14
O=C(c1ccccc1C(F)(F)F)N1CCN(S(=O)(=O)c2ccccc2)CC1,98,8,-3,105,98,-3
CCN(C(=O)c1coc(=O)c(Br)c1)c1ccc2c(c1)OCO2,92,-7,8,77,2.0*,-6
O=C1NCCCC2c3c(cc(Br)c(O)c3Br)OC12N1CCCCC1 (stereo not drawn),98,.,4,91,89,.
Cc1ccc(CN(c2ccc(C(=O)NCc3ccccn3)cc2)S(C)(=O)=O)cc1,95,.,-1,89,100,.
CCOc1ccc(N(C(C)C(=O)N/N=C(\C)c2cccc(NC(=O)c3ccccc3)c2)S(C)(=O)=O)cc1 (stereo not drawn),.,.,-7,.,.,.
O=C(NCc1ccc2c(c1)OCO2)C1CCC(CNS(=O)(=O)c2cccc3nsnc23)CC1 (stereo not drawn),44*,.,-3,59,96,.
O=C(Oc1cccc2cccnc12)c1ccc2c(c1)OCCO2,3.2*,-4,13,100,29*,15
COc1ccc(-n2c(N)c(C(=O)NCC3CCCO3)c3nc4ccccc4nc32)c(OC)c1 (stereo not drawn),87,-3,-7,67,40*,26
Cc1cc(C)cc(-n2ccnc2SCC(=O)Nc2ccc3c(c2)OCCO3)c1,103,9,-12,111,101,77*
Cc1ccc(C)c(NC(=S)NC(NC(=O)Cc2cccc3ccccc23)C(Cl)(Cl)Cl)c1 (stereo not drawn),4.4*,.,-4,4.3*,2.3*,.
CC(CN1CCOCC1)OC(=O)C(c1ccccc1)c1ccccc1 (stereo not drawn),96,.,.,92,86,.
CN(C)c1ccc(/C=N/N2C(=S)SC(C)(C)C2N(O)C(=O)Nc2ccc([N+](=O)[O-])cc2)cc1 (stereo not drawn),105,.,-6,86,89,.
Cn1c(CCNC(=O)c2ccco2)nc2cc(NS(=O)(=O)c3ccc(Cl)cc3)ccc21,101,3,-6,85,87,18
Cc1nc2c(c(=O)n1CC1CCCO1)c1nc3ccccc3nc1n2Cc1ccc2c(c1)OCO2 (stereo not drawn),81,.,.,53,40*,9
Cc1cccc(-c2nc(CN3CCCC(C(=O)NC4CCCC4)C3)c(C)o2)c1 (stereo not drawn),88,-4,12,86,73,6
COc1ccc(CC(=O)Nc2ccc(-c3cn4ccc(C)cc4n3)cc2)cc1,.,.,-17,.,.,.
COc1ccc(S(=O)(=O)Cc2ccc(C(=O)N3CCN(c4ccc(Cl)cc4)CC3)o2)cc1,88,15,-18,64,49,23
Cc1ccc(-c2nn3c(C)nnc3s2)cc1NC(=O)c1ccc(-c2ccc(Cl)cc2Cl)o1,6.5*,6,.,6.5*,104,-10
